According to ChEMBL document CHEMBL1155063 (Bioorg Med Chem, 2008):

Target: Telomerase reverse transcriptase (Homo sapiens, UniProt O14746)
Assay: Inhibition of G-quadruplex-induced human TERT in H1299 cells by TRAP assay
Format: cell-based
Method in brief: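 Modified TRAP assay using 2 µg total lysate from H1299 lung cancer cells as the telomerase source. Compounds were tested at 1, 5, 10 and 20 µM. Products were resolved on 10% polyacrylamide gels and stained with SYBR Green. A Taq-polymerase internal control was included, along with positive and negative controls.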

Telomerase reverse transcriptase, sequence (O14746 whole entry): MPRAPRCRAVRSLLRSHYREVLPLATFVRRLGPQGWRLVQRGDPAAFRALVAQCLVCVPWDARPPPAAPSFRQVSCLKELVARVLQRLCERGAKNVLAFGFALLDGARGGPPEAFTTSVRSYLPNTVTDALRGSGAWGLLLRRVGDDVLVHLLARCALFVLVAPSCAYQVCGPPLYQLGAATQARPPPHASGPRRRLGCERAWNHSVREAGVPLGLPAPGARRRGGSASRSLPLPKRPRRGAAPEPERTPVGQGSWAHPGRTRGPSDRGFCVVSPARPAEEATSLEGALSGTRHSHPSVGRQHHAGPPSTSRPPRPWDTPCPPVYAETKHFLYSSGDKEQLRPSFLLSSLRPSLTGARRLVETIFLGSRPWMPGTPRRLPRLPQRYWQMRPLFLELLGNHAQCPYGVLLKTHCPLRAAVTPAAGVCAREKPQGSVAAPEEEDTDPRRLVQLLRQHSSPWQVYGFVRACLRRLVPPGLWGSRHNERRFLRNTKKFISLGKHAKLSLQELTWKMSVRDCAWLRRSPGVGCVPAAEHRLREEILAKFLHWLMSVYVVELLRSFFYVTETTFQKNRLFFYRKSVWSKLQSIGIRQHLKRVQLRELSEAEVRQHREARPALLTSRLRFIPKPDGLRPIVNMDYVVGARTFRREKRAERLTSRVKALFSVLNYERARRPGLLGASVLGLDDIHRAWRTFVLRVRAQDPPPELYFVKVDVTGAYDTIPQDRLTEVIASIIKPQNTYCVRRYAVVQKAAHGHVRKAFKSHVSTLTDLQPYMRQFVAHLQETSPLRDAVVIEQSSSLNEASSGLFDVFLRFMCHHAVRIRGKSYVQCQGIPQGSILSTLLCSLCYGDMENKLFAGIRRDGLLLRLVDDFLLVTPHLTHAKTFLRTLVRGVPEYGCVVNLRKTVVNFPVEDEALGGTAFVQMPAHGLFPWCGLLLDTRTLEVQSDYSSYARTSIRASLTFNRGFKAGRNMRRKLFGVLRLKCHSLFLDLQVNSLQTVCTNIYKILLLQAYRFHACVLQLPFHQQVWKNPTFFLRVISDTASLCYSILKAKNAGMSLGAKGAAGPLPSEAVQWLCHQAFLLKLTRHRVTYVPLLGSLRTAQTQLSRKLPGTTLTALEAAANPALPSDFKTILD

## O=C(CCN1CCCC1)Nc1ccc2c(c1)C(=O)c1cc(NC(=O)CCN3CCCC3)ccc1C2=O
  IC50: 6.7 µM
